The record followed here is PubChem BioAssay.

Activity calls are given as the source filed them.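 Rule for the calls, unless noted: active = viability at or under a set limit in both replicates, limit being median viability minus 3 SD (cut at about 48% in these data, passing the limit was not always enough); inconclusive = at or under the limit in just one replicate; inactive = at or above the limit in both replicates.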

A short description of assay [1]: Her2 expression decrease, cell viability multiplex – SKBR3 breast tumor cells, AlphaScreen, ATP viability, primary screen (AID 461;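 active = Her2 level under about 52% in both replicate screens, with viability over 70% of control, limit read from the data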;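 for Her2 level: lower value means less Her2 protein in the cells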;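 for viability: percent of carrier control wells set as 100% viability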). The conditions noted are these: SKBR3 Her2 protein level, 18-24 h, measured here: SKBR3 viability, ATP luminescence, at 10 µM. Background: Bead proximity is the source of the signal in Alpha formats.
Assay [2] has as its target Receptor tyrosine-protein kinase erbB-2 (Homo sapiens) (UniProt P04626). The assay is described as above. The following applies: 18-24 h, at 10 µM, stronger effect = lower value.
Assay [3] in a line: reduced viability of SK-BR-3 breast cancer cells – cell-based, 24 h, human, pilot screen (AID 572;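 active = viability at or below 10% of carrier control in both of two separate runs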;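 note: compound exposure lasted between 18 and 24 h rather than exactly 24 h; 100% = carrier-treated control wells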). The following applies: SK-BR-3 viability, CellTiter-Glo luminescence, at 10 µM, stronger effect = lower value. For orientation: In ATP-based viability assays light output follows the ATP content of the culture.
The nature of assay [4]: HUVEC growth inhibition – cell-based, human, primary screen (AID 575;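 active = viability at or below 30% in both replicate assays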;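 note: 100% = median of untreated cell wells with 0.1% DMSO on each plate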). The conditions noted are these: HUVEC proliferation, CellTiter-Glo luminescence, 72 h; at 10 µM; stronger effect = lower value. In outline:
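Material: primary human umbilical vein endothelial cells / Schedule: 72 h exposure, 37 °C, 5% CO2, 30 min RT equilibration / Signal: ATP-based CellTiter-Glo luminescent read / Read-out basis: percent of median DMSO-control luminescence / Control set: 32 DMSO-only cell-control wells (high), 32 MePR drug-control wells (low) per plate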

Assay [5] in a line: H69AR cell proliferation blockers – human, duplicate replicates, primary screen (AID 580).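 Note: 100% = mean luminescence of untreated wells and 0% = no signal.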 The following applies: H69AR lung tumor cells viability, ATP luminescence, 72 h; at 10 µM; stronger effect = lower value.
Assay [6] is described as follows: MRP1 drug-resistance reversers in H69AR cells – cell-based, doxorubicin co-treatment, pilot screen (AID 601;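 active = viability loss from added drug above about 55%, and viability with drug at most 40%, in both replicates, limit read from the data, passing the limit was not always enough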). The following applies: CellTiter-Glo, 72 h, at 10 µM; for differential viability (reversal): stronger effect = higher value.
Assay [7] can be described thus: yeast transport mutant growth inhibition pilot in 384-well plates, post-Golgi transport modulator project (AID 636; in the data active = inhibition above about 31%). The conditions noted are these: absorbance 615 nm, about 18 h, stronger effect = higher value.
Assay [8] in a line: growth suppression of yeast trafficking mutant, preliminary HTS, modulators of trafficking downstream of Golgi apparatus project, 1536-format plate, OD 615 nm (AID 637; in the data active = inhibition above about 30%). The following applies: yeast transport mutant growth, absorbance 615 nm, 18 h; stronger effect = higher value.
Setting [9] is: H69AR cells + 2 uM doxorubicin, measured here: viability with 2 uM doxorubicin, stronger effect = lower value.
Where [10] appears, read: H69AR cells, compound alone cytotoxicity.

Chain of Receptor tyrosine-protein kinase erbB-2 (Homo sapiens) (P04626 whole entry, looked up): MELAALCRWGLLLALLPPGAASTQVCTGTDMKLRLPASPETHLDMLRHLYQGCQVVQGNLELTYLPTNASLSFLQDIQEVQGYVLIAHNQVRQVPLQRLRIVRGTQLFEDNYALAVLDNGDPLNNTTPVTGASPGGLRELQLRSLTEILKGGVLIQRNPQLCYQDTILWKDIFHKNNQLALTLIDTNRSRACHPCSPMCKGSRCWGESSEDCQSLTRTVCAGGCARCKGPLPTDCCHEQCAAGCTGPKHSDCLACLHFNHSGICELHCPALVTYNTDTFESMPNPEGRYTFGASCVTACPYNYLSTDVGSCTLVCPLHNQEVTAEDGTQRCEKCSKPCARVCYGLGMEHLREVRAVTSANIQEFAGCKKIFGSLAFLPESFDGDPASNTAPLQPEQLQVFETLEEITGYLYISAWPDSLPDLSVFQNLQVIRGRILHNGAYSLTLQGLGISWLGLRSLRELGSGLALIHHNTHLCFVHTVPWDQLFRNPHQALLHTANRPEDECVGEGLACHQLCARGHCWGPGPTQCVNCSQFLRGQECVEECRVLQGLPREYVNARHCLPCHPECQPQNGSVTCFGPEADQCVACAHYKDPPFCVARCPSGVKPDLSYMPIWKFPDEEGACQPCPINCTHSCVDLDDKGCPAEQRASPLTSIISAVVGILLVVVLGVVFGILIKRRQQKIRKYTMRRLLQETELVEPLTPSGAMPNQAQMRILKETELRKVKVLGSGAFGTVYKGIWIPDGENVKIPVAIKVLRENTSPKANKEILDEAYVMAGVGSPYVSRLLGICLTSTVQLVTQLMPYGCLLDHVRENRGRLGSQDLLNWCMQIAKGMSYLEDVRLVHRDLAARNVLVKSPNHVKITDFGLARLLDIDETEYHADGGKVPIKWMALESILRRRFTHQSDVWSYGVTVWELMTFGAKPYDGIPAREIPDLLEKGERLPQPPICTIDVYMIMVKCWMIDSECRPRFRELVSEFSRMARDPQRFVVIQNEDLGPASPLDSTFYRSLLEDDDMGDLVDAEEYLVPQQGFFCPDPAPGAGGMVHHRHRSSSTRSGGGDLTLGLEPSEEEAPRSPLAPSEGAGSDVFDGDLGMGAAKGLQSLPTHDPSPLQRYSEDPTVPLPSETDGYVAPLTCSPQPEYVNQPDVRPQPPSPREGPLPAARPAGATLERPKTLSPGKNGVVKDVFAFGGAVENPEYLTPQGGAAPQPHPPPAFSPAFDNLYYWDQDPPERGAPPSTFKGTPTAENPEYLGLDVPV

Take `Cc1cc(C)c2nc(N)sc2c1`: the viability in assay [1] was 95.5%; in assay [3], 95.5% (inactive); in assay [4] it was 105% (inactive); in assay [5], 103% (inactive); in assay [6] (setting [9]) it was 85.8%; in assay [6] (setting [10]), 103%. The Her2 level in assay [2] was 108% (inactive). The differential viability (reversal) in assay [6] (H69AR cells + 2 uM doxorubicin) is 16.9% (inactive). In addition, the inhibition is -6.62% (inactive) in assay [7] and -3.33% (inactive) in assay [8].

For the compound `CCN(CC)S(=O)(=O)c1ccc(Cl)c(C(=O)OC)c1`, the viability was 97% in assay [1]; 97% (inactive) in assay [3]; 99% (inactive) in assay [4]; 95.7% (inactive) in assay [5]; 91% in assay [6] (setting [9]); 95.7% in assay [6] (setting [10]). The Her2 level in assay [2] is 93% (inactive). Also, in assay [6] (H69AR cells + 2 uM doxorubicin), the differential viability (reversal) was 4.65% (inactive). Besides, the results for the inhibition in assay [7] and in assay [8] were -1.87% (inactive) and 2.9% (inactive), respectively.

On to `COc1cc(OC)cc(-n2nnnc2SCC(=O)N2CCCC2)c1`, for which the viability in assay [1] was 87%; in assay [3], 87% (inactive); in assay [4] it was 94.9% (inactive); in assay [5], 87.4% (inactive); in assay [6] (setting [9]), 92%; in assay [6] (setting [10]) it was 87.4%. Also, in assay [2], the Her2 level is 79% (inactive). In assay [6] (H69AR cells + 2 uM doxorubicin), the differential viability (reversal) was -4.62% (inactive). In addition, the inhibition was -2.11% (inactive) in assay [7] and 0.36% (inactive) in assay [8].

Regarding `CCOc1ncccc1C(=O)OCC(=O)N1CC(=O)Nc2ccccc21`, the viability in assay [1] is 87%; in assay [3] it was 87% (inactive); in assay [4], 100% (inactive); in assay [5], 99.7% (inactive); in assay [6] (setting [9]), 97.7%; in assay [6] (setting [10]), 99.7%. Besides, in assay [2], the Her2 level was 97% (inactive). Moreover, the differential viability (reversal) in assay [6] (H69AR cells + 2 uM doxorubicin) is 2.01% (inactive). The inhibition in assay [7] is -0.78% (inactive); in assay [8], -4.92% (inactive).

Turning to `O=C(c1cccc(Cl)c1)N1CCN(Cc2ccncc2)CC1`, the viability in assay [1] was 92%; in assay [3], 92% (inactive); in assay [4] it was 96.2% (inactive); in assay [5], 105% (inactive); in assay [6] (setting [9]), 95.8%; in assay [6] (setting [10]), 105%. The Her2 level in assay [2] was 96.5% (inactive). Besides, the differential viability (reversal) in assay [6] (H69AR cells + 2 uM doxorubicin) was 9.47% (inactive). Also, the inhibition in assay [7] was -0.27% (inactive); in assay [8], 6.89% (inactive).

Take `O=C(Cc1ccccc1)N1CCCC(c2nc(-c3cccs3)no2)C1` (stereo not given): the viability in assay [1] was 91.5%; in assay [3], 91.5% (inactive); in assay [4], 95.5% (inactive); in assay [5], 102% (inactive); in assay [6] (setting [9]) it was 85.7%; in assay [6] (setting [10]) it was 102%. In addition, the Her2 level in assay [2] was 111% (inactive). In assay [6] (H69AR cells + 2 uM doxorubicin), the differential viability (reversal) is 16.8% (inactive). Besides, the inhibition in assay [7] is -5.27% (inactive); in assay [8], -3.61% (inactive).

Turning to `COc1ccccc1NC(=O)C1=C(C)Nc2ncnn2C1c1ccc(C)o1` (stereo not given), the viability is 87.5% in assay [1]; 87.5% (inactive) in assay [3]; 104% (inactive) in assay [4]; 99.3% (inactive) in assay [5]; 87.6% in assay [6] (setting [9]); 99.3% in assay [6] (setting [10]). The Her2 level in assay [2] is 99% (inactive). In assay [6] (H69AR cells + 2 uM doxorubicin), the differential viability (reversal) was 11.7% (inactive). In addition, the inhibition is -0.26% (inactive) in assay [7] and -2.79% (inactive) in assay [8].

Turning to `O=C(Nc1ccccn1)NC(C(F)(F)F)C(F)(F)F`, the viability in assay [1] is 98.5%; in assay [3], 98.5% (inactive); in assay [4], 100% (inactive); in assay [5], 92.9% (inactive); in assay [6] (setting [9]), 90.3%; in assay [6] (setting [10]), 92.9%. Further, in assay [2], the Her2 level was 102% (inactive). The differential viability (reversal) in assay [6] (H69AR cells + 2 uM doxorubicin) was 2.58% (inactive). Also, the inhibition is -1.07% (inactive) in assay [7] and 1.15% (inactive) in assay [8].

Consider `O=C(CSc1ncn[nH]1)c1ccco1`, for which the viability in assay [1] is 120%; in assay [3], 120% (inactive); in assay [4] it was 95.9% (inactive); in assay [5], 94.7% (inactive); in assay [6] (setting [9]) it was 98.5%; in assay [6] (setting [10]) it was 94.7%. Further, the Her2 level in assay [2] was 92% (inactive). Besides, the differential viability (reversal) in assay [6] (H69AR cells + 2 uM doxorubicin) is -3.81% (inactive). In addition, the inhibition is -1.56% (inactive) in assay [7] and 0.33% (inactive) in assay [8].

For `CCOc1ccc(C2/C(=C(/O)c3ccc(OC)cc3)C(=O)C(=O)N2c2cc(C)on2)cc1OC` (stereo not given), the viability is 85% in assay [1]; 85% (inactive) in assay [3]; 82.3% (inactive) in assay [4]; 89.4% (inactive) in assay [5]; 99.7% in assay [6] (setting [9]); 89.4% in assay [6] (setting [10]). Besides, the Her2 level in assay [2] is 144% (inactive). Further, in assay [6] (H69AR cells + 2 uM doxorubicin), the differential viability (reversal) is -10.3% (inactive). Besides, the inhibition in assay [7] was 1.45% (inactive); in assay [8], 10.7% (inactive).

With `COCn1c(COc2ccccc2)nc2ccccc21`, the viability in assay [1] was 86.5%; in assay [3], 86.5% (inactive); in assay [4] it was 107% (inactive); in assay [5], 82.6% (inactive); in assay [6] (setting [9]), 84.8%; in assay [6] (setting [10]), 82.6%. In addition, the Her2 level in assay [2] was 94% (inactive). In assay [6] (H69AR cells + 2 uM doxorubicin), the differential viability (reversal) is -2.19% (inactive). In addition, the inhibition in assay [7] was -9.32% (inactive); in assay [8], -2.67% (inactive).

As to `CCN(CC)C(=O)CSc1nnc([C@@H](N)Cc2ccccc2)o1`, the viability was 82% in assay [1]; 82% (inactive) in assay [3]; 98.5% (inactive) in assay [4]; 98.2% (inactive) in assay [5]; 94.8% in assay [6] (setting [9]); 98.2% in assay [6] (setting [10]). In assay [2], the Her2 level was 106% (inactive). Also, in assay [6] (H69AR cells + 2 uM doxorubicin), the differential viability (reversal) was 3.4% (inactive). Also, the inhibition in assay [7] was -1.87% (inactive); in assay [8], 35.4% (active).

With `COc1ccc2cc(CN(Cc3ccco3)C(c3nnnn3C3CCCCC3)C(C)C)c(=O)[nH]c2c1` (stereo not given), the viability in assay [1] was 100%; in assay [3] it was 100% (inactive); in assay [4], 47.1% (inactive); in assay [5] it was 33.1% (active); in assay [6] (setting [9]), 25.8%; in assay [6] (setting [10]), 33.1%. Further, the Her2 level in assay [2] was 83% (inactive). Besides, in assay [6] (H69AR cells + 2 uM doxorubicin), the differential viability (reversal) is 7.31% (inactive). Moreover, the inhibition was -0.54% (inactive) in assay [7] and -4.59% (inactive) in assay [8].

For the compound `CCOc1cc(NC(=O)c2ccco2)c(OCC)cc1NC(=O)Cc1cccc(OC)c1`, the viability in assay [1] is 107%; in assay [3] it was 107% (inactive); in assay [4], 61.2% (inactive); in assay [5] it was 86.7% (inactive); in assay [6] (setting [9]), 86.7%; in assay [6] (setting [10]), 86.7%. Also, the Her2 level in assay [2] was 99.5% (inactive). Moreover, in assay [6] (H69AR cells + 2 uM doxorubicin), the differential viability (reversal) is -0.055% (inactive). For the same compound, the inhibition was 0.68% (inactive) in assay [7] and -6.39% (inactive) in assay [8].

Consider `Cc1ccc2[nH]c3c(N4CCOCC4)ncnc3c2c1`, for which the viability in assay [1] was 116%; in assay [3], 116% (inactive); in assay [4] it was 76.3% (inactive); in assay [5], 85.5% (inactive); in assay [6] (setting [9]), 101%; in assay [6] (setting [10]), 85.5%. Also, in assay [2], the Her2 level was 95% (inactive). Also, in assay [6] (H69AR cells + 2 uM doxorubicin), the differential viability (reversal) was -15.7% (inactive). For the same compound, the inhibition in assay [7] was -3.68% (inactive); in assay [8] it was 8.2% (inactive).

Consider `C=CCn1c(SCC(=O)NCCCC)nc2scc(-c3ccco3)c2c1=O`, for which the viability in assay [1] was 91.5%; in assay [3], 91.5% (inactive); in assay [4], 95.4% (inactive); in assay [5], 88.8% (inactive); in assay [6] (setting [9]) it was 86.7%; in assay [6] (setting [10]), 88.8%. Besides, the Her2 level in assay [2] was 75.5% (inactive). Also, in assay [6] (H69AR cells + 2 uM doxorubicin), the differential viability (reversal) was 2.11% (inactive). The figures for the inhibition in assay [7] and in assay [8] were 0.13% (inactive) and -1.48% (inactive), respectively.

One may read the viability as a read-out of living cells in per cent, often relative to untreated cells. For orientation: inhibition means the drop in the measured response relative to a control, in per cent.
